Source: PubChem (several laboratories)
EBV gp42 inh: blocks Epstein-Barr virus glycoprotein 42 binding; inhibition, % (tested at 21.74 µM); Fluorescence polarization binding assay, mP read-out; hit rate 0.42% among 220,000; Q1HVG2; in the data active = inhibition above about 50%
Target sequence (Q1HVG2 whole entry, looked up): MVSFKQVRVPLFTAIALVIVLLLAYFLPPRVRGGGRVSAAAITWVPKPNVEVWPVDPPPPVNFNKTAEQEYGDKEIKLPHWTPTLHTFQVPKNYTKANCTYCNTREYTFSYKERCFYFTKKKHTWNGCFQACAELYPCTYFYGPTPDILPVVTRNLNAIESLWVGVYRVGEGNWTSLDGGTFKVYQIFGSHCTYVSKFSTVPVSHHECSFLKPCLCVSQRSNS
CHOP inh: blocks CHOP induction under ER stress. CHO-K1 CHOP-promoter luciferase, tunicamycin-induced, 15-18 h. inhibition, % at 10 µM. hit rate 3.8% among 220,000;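 active = compounds that reduced the stress-induced luciferase reporter signal by more than about 70% of percent inhibition, limit read from the data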;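 note: 0% = tunicamycin plus vehicle and 100% = wells without tunicamycin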
Tb MetRS inh: blocks T. brucei methionyl-tRNA synthetase activity | purified T. brucei MetRS, ATP depletion, Kinase-Glo luminescence | inhibition, % at 11.9 µM | hit rate 0.4% among 360,000 | AID 624268;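 active = inhibition above a per-plate cutoff of the control wells' mean inhibition plus 3 SD, cut at about 5.5% in these data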;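 note: 0% = DMSO wells median and 100% = median of wells with control inhibitor compound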
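Dosing: 11.9 µM single point; system: parasite MetRS enzyme; technique: luminescence of leftover ATP; times: 15 min enzyme-compound preincubation, 2 h reaction, 10 min detection, 25 °C; replicates: each compound tested once; read-out basis: percent inhibition relative to median high and low control wells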
MPTP block: blocks calcium-induced mitochondrial swelling; isolated mouse mitochondria, Ca2+ swelling absorbance, 30 min; AID 602449; hit rate 1.4% among 360,000; inhibition, % at 10 µM;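 active = inhibition of 50% or more, scaled per plate between neutral and stimulator controls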;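 note: 0% = DMSO wells given calcium and 100% = 1 mM EGTA wells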
GRIN3A LBD mod: modulates the human NR3A ligand-binding domain. NR3A LBD differential scanning fluorimetry, Tm shift; 0% = protein alone, 100% = glycine-bound protein. hit rate 2.5% among 340,000. Tm shift relative to glycine control, % at 25 µM;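 active = melting temperature shift of at least 10% of the positive control shift, at one fixed dose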
WT yeast gro inh: growth inhibition of WT yeast, mitochondrial fusion screen; mitochondrial fusion phenotypic screen, WT strain; inhibition, % at 10 µM; hit rate 2.1% among 190,000; AID 1362; in the data active = inhibition above about 58%; tested in S. cerevisiae
Rh123 counter: Rhodamine 123 counter-screen of mitochondrial pore hits. AID 624504. hit rate 78% among 5,000. shares compounds with MPTP block. isolated mitochondria, membrane potential, Rhodamine 123 fluorescence. inhibition, % at 10 µM; in the data active = inhibition above about 22%;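 note: 0% = DMSO vehicle and 100% = positive control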
Active calls of the source: *; · = no result shown. Compounds with a hit are over-represented: about 6.4% of the library has one in this group of screens.

SMILES	EBV gp42 inh	CHOP inh	Tb MetRS inh	MPTP block	GRIN3A LBD mod	WT yeast gro inh	Rh123 counter
CCCCCCCCCCOC(=O)Cn1c(COc2ccccc2OC)[n+](C)c2ccccc21	·	·	-1.0	52.6*	-408.3	·	94.6*
CCc1nc(SCC(=O)c2cccs2)c2oc3ccccc3c2n1	-7.5	14.4	-0.5	4.5	2.5	-24.6	·
O=C(COc1c(Cl)cccc1Cl)Nc1ccccc1N1CCCC1	·	·	-0.2	0.6	1.1	·	·
COc1ccc(C)cc1NC(=O)c1ccccc1NS(=O)(=O)c1ccc(Cl)s1	9.5	32.6	0.0	88.1*	16.8*	84.1*	61.0*
O=C(O)c1cccc(Nc2nc(-c3ccccc3)nc3ccccc23)c1	·	·	0.1	0.9	-9.7	·	·
CCOC(=O)c1ccc([N+](=O)[O-])c(CS(=O)(=O)c2ccc(Cl)cc2)c1	·	·	-0.5	-0.3	-1.3	·	·
O=C(C1=NN[C@@H]2C(=O)N(c3cccc(F)c3)C(=O)[C@H]12)C(c1ccccc1)c1ccccc1	6.4	33.8	0.9	1.7	-3.3	5.0	·
CN1\C(=C/C=C/C=C/C=[N+](C)C)C(C)(C)c2ccccc21	-27.7	54.9	-0.7	112.5*	-364.2	92.2*	59.4*
COC(=O)c1ccc(S(=O)(=O)N(C2CCCCC2)C2CCCCC2)n1C	-14.7	23.8	-0.1	4.0	-0.4	·	·
CCOc1ccccc1OCCCCCc1c(C)n[nH]c1C	-20.2	39.8	0.1	80.9*	3.7	·	47.1*
Cc1c(C(=O)N/N=C/c2ccccc2)[nH]c2ccc(Cl)cc12	-1.4	-41.9	0.5	86.6*	30.2*	1.2	88.8*
NC(=O)CSc1nc2ccccc2c(=O)n1-c1ccccc1	·	·	0.1	0.2	0.7	·	·
Cc1noc(C)c1CSCC(=O)N1CCN(c2ccc(F)cc2)CC1	-2.9	23.9	-0.4	7.9	-2.6	2.9	·
CCOC(=O)C1(CCc2ccccc2)CCN(Cc2c(O)cccc2OC)CC1	1.5	72.6*	-1.8	62.3*	-2.6	28.1	88.2*
CCn1c(COc2cccc(C)c2C)nnc1SCC(=O)N1CCN(c2ccc(OC)cc2)CC1	-9.7	68.5	-0.5	60.4*	1.0	5.0	43.2*
S=C(NCCc1ccccc1)Nc1cccc2cnccc12	-11.0	52.9	1.1	85.8*	1.2	-3.5	85.1*
Cc1ccc(Nc2nc(N)c([N+](=O)[O-])c(N3CCOCC3)n2)cc1C	-16.4	12.8	-1.2	-15.7	-5.0	-0.6	·
O=C(O)c1cccc(Nc2nc3ccccc3nc2NS(=O)(=O)c2cccs2)c1	·	·	-1.1	0.4	-2.9	·	·
COC(=O)c1ccc(Cl)c(NC(=O)NC23CC4CC(CC(C4)C2)C3)c1	-10.6	43.1	0.6	94.2*	-3.9	-10.6	82.5*
CCCCCn1c(=O)[nH]c2cc(C(=O)Nc3ccc(OC)cc3)ccc2c1=O	·	·	0.1	0.2	-2.1	·	·
S=C(Nc1cccc(Cl)c1)Nc1cccc2cnccc12	5.3	21.7	3.6	96.8*	2.7	70.1*	99.3*
CCN(CC)S(=O)(=O)c1ccc(OC)c(NC(=O)c2cccc([N+](=O)[O-])c2C)c1	·	·	-1.5	0.1	2.4	·	·
Cc1ccc(-c2cc(C(=O)Nc3cc(C)ccc3C)[nH]n2)c(O)c1	-16.3	-39.2	0.2	3.4	-10.0	-2.9	·
CCCCCCC[C@@H](C/C=C/CCC(=O)N(C)C/C(=C/Cl)C/C(=C\C(=O)N1CC(OC)=CC1=O)OC)OC	·	·	-0.2	78.9*	-6.1	·	19.0
COc1ccc(CCNC(=O)C2CC(=O)N(C3CCCCCCC3)C2)cc1OC (stereo not given)	-10.7	12.2	-0.3	-1.4	0.8	16.2	·
OCCN(Cc1ccccc1)Cc1cccc(C(F)(F)F)c1	4.3	46.5	-1.1	0.6	-0.5	-4.8	·
Cc1c(Cl)ccc2c(C(=O)NCCCn3nccc3C)cc(-c3ccccn3)nc12	·	·	-0.3	1.4	-10.3	·	·
CCOc1ccc2nc(NC(=O)C3CCCO3)sc2c1 (stereo not given)	-6.2	-0.6	0.2	0.2	0.1	1.3	·
CCCCCCc1cc2cc(C(=O)Nc3ccccc3)c(=O)oc2cc1O	-24.4	70.9*	-0.7	72.6*	17.5*	-9.3	12.7
